The target of assay [1] is T1, Phospholipase A and acyltransferase 2 (Homo sapiens, UniProt Q9NWW9).
T1 sequence (Q9NWW9 whole entry): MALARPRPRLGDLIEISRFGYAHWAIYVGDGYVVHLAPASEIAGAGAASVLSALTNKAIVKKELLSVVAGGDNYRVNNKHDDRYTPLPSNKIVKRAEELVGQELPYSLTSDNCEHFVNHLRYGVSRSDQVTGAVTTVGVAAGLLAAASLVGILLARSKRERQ
The experiment in a line: Inhibition of full-length C-terminal FLAG-tagged human PLAAT2 expressed in HEK293T cell lysate preincubated for 30 mins followed by MB064 addition and measured after 20 mins by SDS-PAGE based ABPP analysis. The essentials:
(§1)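 Dose–response competitive ABPP on cytosol only, from HEK293T overexpressing FLAG-tagged PLAAT. Inhibitor 30 min rt, then MB064 20 min rt. PLAAT2 0.25 μg/μL with 250 nM probe; PLAAT3 0.5 μg/μL with 250 nM; PLAAT4 and PLAAT5 1 μg/μL with 500 nM. Fluorescence normalized to Coomassie. IC50 from curves, reported as pIC50 ± SEM, n = 3.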

Assay [2] has as its target T2, Phospholipase A and acyltransferase 5 (Homo sapiens, UniProt Q96KN8).
T2 sequence (Q96KN8 whole entry): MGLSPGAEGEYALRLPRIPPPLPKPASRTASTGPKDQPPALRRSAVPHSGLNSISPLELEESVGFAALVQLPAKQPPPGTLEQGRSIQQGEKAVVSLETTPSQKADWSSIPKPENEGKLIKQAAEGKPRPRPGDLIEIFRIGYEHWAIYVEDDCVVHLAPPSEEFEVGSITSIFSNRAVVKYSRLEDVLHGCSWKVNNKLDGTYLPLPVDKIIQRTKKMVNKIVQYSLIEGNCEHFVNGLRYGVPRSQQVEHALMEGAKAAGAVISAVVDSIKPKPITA
The experiment in a line: Inhibition of full-length C-terminal FLAG-tagged human PLAAT5 expressed in HEK293T cell lysate preincubated for 30 mins followed by MB064 addition and measured after 20 mins by SDS-PAGE based ABPP analysis. In a few lines:
as §1

SMILES strings stand for the structures.

Broadly, the IC50 is the concentration at which inhibition is half-maximal. A low value points to greater potency in that assay. Turning to `O=C(CCc1ccc(Cl)cc1)C(=O)NCCc1ccccc1`, the 50% inhibitory concentration (IC50) in assay [1] was determined as 631 nM; in assay [2], 398 nM. In turn, `O=C(CCCc1ccccc1)C(=O)NCCc1ccc(Oc2ccc(C(F)(F)F)cn2)cc1` registered an IC50 in assay [1] of 158 nM.

These data come from BindingDB's records for doi:10.1021/acs.jmedchem.0c00522 (Leiden University & Oncode Institute, 2020).
